Laboratory results taken from ChEMBL document CHEMBL3580602, “Iminolactones from Schizophyllum commune” (J Nat Prod, 2015).
Activity calls are given as the source filed them. The calls are words filed in the database; no cut-off is given here.

What was measured:
PC-3 [1] = test: Cytotoxicity against human PC3 cells assessed as growth inhibition after 48 hrs by sulforhodamine B assay; type: functional, cell-based; conditions: PC-3, 48 h
Method in brief: (§1)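 Cancer lines sourced from the National Cancer Institute and run in a high-flux anticancer screen. Cells were exposed to the test compound over a range of concentrations at 37 °C for 48 h. IC50 is reported as the mean of four experiments, with thapsigargin, methotrexate and paclitaxel as positive controls.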

MCF7 [2] = test: Cytotoxicity against human MCF7 cells assessed as growth inhibition after 48 hrs by sulforhodamine B assay; type: functional, cell-based; conditions: MCF7, 48 h; method in brief: as §1
[3] = Cytotoxicity against mouse McCoy cells assessed as growth inhibition; type: cell-based
EL4 [4] = test: Cytotoxicity against mouse EL4 cells assessed as growth inhibition after 48 hrs by sulforhodamine B assay; type: functional, cell-based; conditions: EL4, 48 h; method in brief: as §1
[5] = Cytotoxicity against human MCF10A cells assessed as growth inhibition; type: cell-based; conditions: MCF-10A
EL4 [6] = test: Cytotoxicity against mouse EL4 cells up to 200 uM after 48 hrs by sulforhodamine B assay; type: functional, cell-based; method in brief: as §1
PC-3 [7] = test: Cytotoxicity against human PC3 cells up to 200 uM after 48 hrs by sulforhodamine B assay; type: functional, cell-based; method in brief: as §1
[8] = Cytotoxicity against human MCF10A cells up to 200 uM; type: cell-based; conditions: mcf-10a
[9] = Cytotoxicity against mouse McCoy cells up to 200 uM; type: cell-based
MCF7 [10] = test: Cytotoxicity against human MCF7 cells up to 200 uM after 48 hrs by sulforhodamine B assay; type: functional, cell-based; method in brief: as §1
[11] = Cytotoxicity against human MCF10A cells assessed as growth inhibition at 1230 uM relative to control; type: cell-based, MCF-10A; conditions: read-out: GI
[12] = Cytotoxicity against mouse McCoy cells assessed as growth inhibition at 1230 uM relative to control; type: cell-based; conditions: read-out: GI

SMILES	IC50 (PC-3 [1])	IC50 (MCF7 [2])	IC50 [3]	IC50 (EL4 [4])	IC50 [5]	Activity (EL4 [6])	Activity (PC-3 [7])	Activity [8]	Activity [9]	Activity (MCF7 [10])	inhibition at 1230 µM [11]	inhibition at 1230 µM [12]
C/C=C(/C)C(=O)O[C@H]1C(C)=C2[C@H]([C@@H]1OC(=O)CCCCCCC)[C@@](C)(OC(C)=O)C[C@H](OC(=O)CCC)[C@@]1(O)[C@H]2OC(=O)[C@@]1(C)O [THAPSIGARGIN]	2.4 µM	2.7 µM	2 µM	1.4 µM	2.4 µM	–	–	–	–	–	–	–
CC(=O)O[C@H]1C(=O)[C@@]2(C)[C@H]([C@H](OC(=O)c3ccccc3)[C@]3(O)C[C@H](OC(=O)[C@H](O)[C@@H](NC(=O)c4ccccc4)c4ccccc4)C(C)=C1C3(C)C)[C@]1(OC(C)=O)CO[C@@H]1C[C@@H]2O [PACLITAXEL]	–	–	–	1.7 µM	–	–	–	–	–	–	–	–
CC1(C)C[C@@H]2OC(=O)[C@@H](Cc3ccccc3)N=C2[C@@]23C(=O)OC4OCC(=CC[C@@H]12)[C@H]43 (stereo partly specified)	–	–	–	–	–	inactive	inactive	Non-toxic	Non-toxic	inactive	–	–
CC1(C)C[C@@H]2OC(=O)[C@H](Cc3c[nH]c4ccccc34)N=C2[C@@]23C(=O)OC4OCC(=CC[C@@H]12)[C@H]43 (stereo partly specified)	13.4 µM	6.7 µM	> 1230 µM	4 µM	> 1230 µM	–	–	–	–	–	20%	41%
CN(Cc1cnc2nc(N)nc(N)c2n1)c1ccc(C(=O)N[C@@H](CCC(=O)O)C(=O)O)cc1 [METHOTREXATE]	–	–	–	5.1 µM	–	–	–	–	–	–	–	–
CC1(C)C[C@@H]2OC(=O)[C@H](Cc3ccccc3)N=C2[C@@]23C(=O)OC4OCC(=CC[C@@H]12)[C@H]43 (stereo partly specified)	14.7 µM	4.9 µM	> 1230 µM	3.7 µM	> 1230 µM	–	–	–	–	–	22%	30%
